From PubChem BioAssay
Activity calls are given as the source filed them.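 The calls were made as follows, unless noted: active = visually confirmed hit in the image check and inhibition above 20%; inconclusive = visually confirmed hit but inhibition not above 20%; inactive = no visual hit in the image check.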

Tests used:
[1] = inhibitors of TNFa-induced NFkB p65 translocation, primary screen, imaging, HUVEC, MLSMR starter and 10KST1 sets (AID 438;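 active = inhibition above 20% together with a positive visual image hit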;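 also: compound added about 3h40 before a 20 min TNFalpha stimulation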;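 as to inhibition: signal is the nuclear over cytoplasmic p65 intensity ratio per well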); details: HUVEC TNFa-induced p65 nuclear translocation; cell count: measured here: nuclei count (cytotoxicity indicator), at 2.08 µM; inhibition: at 2 µM, stronger effect = higher value, 0% TNFa-plus-vehicle, 100% no-TNFa wells
[2] = reduction of polyQ htt aggregates in cells – imaging, exon1htt(103Q)mCFP cells, high-content imaging, primary screen (AID 483;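 active = visual image review flags a hit and inhibition of aggregation exceeds 20%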;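 also: compound exposure lasted 3 days before fixation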;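 as to nuclei count: percent of the per-plate median nuclei count of sample wells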); details: exon1htt(103Q)mCFP cell line, aggregate imaging, at 2 µM; inhibition of aggregation: stronger effect = higher value; nuclei count: measured here: cell count, toxicity
[3] = endothelial E-selectin expression blockers – imaging, HUVEC, immunofluorescence, MLSMR starter and 10KST1 sets, primary screen (AID 487); details: HUVEC TNFalpha-induced E-selectin immunofluorescence imaging, at 2 µM; inhibition: stronger effect = higher value; nuclei count: measured here: cell number, toxicity;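 as to inhibition: signal is fraction of cell area covered by stained E-selectin grains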;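 as to nuclei count: 100% = median nuclei count of all wells on the same plate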
[4] = target: Voltage-gated potassium channel subunit beta-2 (Rattus norvegicus) (UniProt P62483); test: inhibitors of rat Kvbeta2 reductase activity – biochemical, NADPH fluorescence, primary screen (AID 622;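 active = fluorescence slope higher than the sample average by over 3 SD, cut at about -0.22 in these data, passing the limit was not always enough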;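 also: slope of raw intensity against log time taken from 70 to 1610 s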); details: recombinant KvBeta, 4-cyanobenzaldehyde reduction, at 10 µM, stronger effect = higher value
[5] = target: Voltage-gated potassium channel subunit beta-2 (Rattus norvegicus) (UniProt P62483); test: enhancers of rat Kvbeta2 NADPH turnover – biochemical, NADPH fluorescence, primary screen (AID 623;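 active = NADPH fluorescence slope more negative than the mean of all samples by about 3 SD, 99.7% confidence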;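 also: fluorescence intensity change per second fitted from 20 to 320 s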); details: Recombinant KvBeta, NADPH fluorescence decrease slope, 10 min; at 10 µM; stronger effect = lower value
[6] = target: Muscarinic acetylcholine receptor M4 (Homo sapiens) (UniProt P08173); test: M4-linked GIRK flux change, two-sided – cell-based, HEK293 M4/GIRK, thallium flux, BTC-AM, M4 allosteric agonist project, primary screen (AID 625;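 active = fluorescence slope after compound addition differing from the mean of all tested samples at 99.7% confidence, mostly higher but some lower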;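 also: thallium influx through GIRK channels coupled to M4 in HEK293 cells with BTC-AM dye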); details: at 10 µM, actives lie on both sides
In short: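 assay system = HEK293 cells with M4 receptor and GIRK channels | medium = pH 7.3 thallium assay buffer | doses = 10 µM final, single point | timing = cells overnight at 37 °C, BTC-AM loading 1 h, reads 2 min total | signal = BTC-AM fluorescence, 1 Hz kinetic reads | read-out = post-addition slope, 15–24 s, of baseline-normalized fluorescence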

[7] = blockers of RIG-like receptor reporter activation – cell-based, Sendai virus stimulus, luciferase, 10K MLSCN set, TLR/RLR signaling modifier project, primary screen (AID 602276;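 active = inhibition at or above 50% at 10 µM; inactive = inhibition below 50%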;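 also: firefly luciferase from ISG56 promoter only with Renilla not read in this screen; 0% = Sendai virus plus DMSO and 100% = medium plus DMSO without virus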); details: HEK293 RL24 IRF3 luciferase reporter, at 10 µM, stronger effect = higher value
[8] = TLR3 IRF3 reporter activation blockers – cell-based, poly I:C stimulus, luciferase, 10K MLSCN set, primary screen (AID 602277;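 active = inhibition of the reporter signal at or above 50%; inactive = inhibition below 50%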); details: HEK293-TLR3 RL24 IRF3 luciferase reporter, at 10 µM, stronger effect = higher value

Sequence of Voltage-gated potassium channel subunit beta-2 (Rattus norvegicus) (P62483 whole entry, looked up): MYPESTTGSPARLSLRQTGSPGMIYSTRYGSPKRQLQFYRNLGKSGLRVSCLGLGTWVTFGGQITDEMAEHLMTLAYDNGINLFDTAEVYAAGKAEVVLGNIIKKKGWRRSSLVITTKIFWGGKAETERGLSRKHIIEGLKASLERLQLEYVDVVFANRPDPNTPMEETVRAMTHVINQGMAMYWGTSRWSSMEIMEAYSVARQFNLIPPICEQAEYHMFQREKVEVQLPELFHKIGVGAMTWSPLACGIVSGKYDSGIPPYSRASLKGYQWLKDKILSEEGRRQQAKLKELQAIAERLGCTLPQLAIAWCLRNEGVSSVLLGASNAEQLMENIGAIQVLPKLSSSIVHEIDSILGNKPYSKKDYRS
Sequence of Muscarinic acetylcholine receptor M4 (Homo sapiens) (P08173 whole entry, looked up): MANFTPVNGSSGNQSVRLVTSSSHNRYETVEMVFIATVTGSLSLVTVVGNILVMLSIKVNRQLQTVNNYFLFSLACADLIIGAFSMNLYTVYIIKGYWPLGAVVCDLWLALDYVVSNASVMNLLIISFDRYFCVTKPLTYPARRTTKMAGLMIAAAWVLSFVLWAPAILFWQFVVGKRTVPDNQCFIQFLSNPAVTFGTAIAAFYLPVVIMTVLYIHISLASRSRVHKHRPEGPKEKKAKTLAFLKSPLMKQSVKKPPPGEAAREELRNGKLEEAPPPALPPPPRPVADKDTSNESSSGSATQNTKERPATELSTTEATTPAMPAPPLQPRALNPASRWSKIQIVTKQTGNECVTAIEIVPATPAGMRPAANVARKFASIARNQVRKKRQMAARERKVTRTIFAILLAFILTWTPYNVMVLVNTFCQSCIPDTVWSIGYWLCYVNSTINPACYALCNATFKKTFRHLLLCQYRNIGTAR

SMILES	cell count [1]	inhibition [1]	inhibition of aggregation [2]	nuclei count [2] [%]	inhibition [3]	nuclei count [3] [%]	fluorescence slope [4]	NADPH fluorescence slope [5]	fluorescence slope [6]	inhibition [7]	inhibition [8]
O=C(O)c1c[nH]c2ccc(S(=O)(=O)N3CCN(c4ccc(F)cc4)CC3)cc2c1=O	423	-1.1% (inactive)	20.5% (inactive)	87.5	-183% (inactive)	101	-0.566 (inactive)	2e-06 (inactive)	0.00349 (inactive)	1.85% (inactive)	0.478% (inactive)
CCCCC(c1nnnn1CS(=O)(=O)c1ccc(C)cc1)N1CCN(c2ccccc2)CC1 (stereo not drawn)	370	6.6% (inactive)	-10.3% (inactive)	100	-47.5% (inactive)	102	-0.46 (inactive)	-2.8e-05 (inactive)	0.00637 (inactive)	32% (inactive)	16.2% (inactive)
Nc1cc(C(=O)O)ccc1Nc1ccccc1	423	-9.8% (inactive)	20.7% (inactive)	86.5	15.1% (inactive)	101	-0.557 (inactive)	-4.4e-06 (inactive)	0.0056 (inactive)	-4.17% (inactive)	-19% (inactive)
COC(=O)Nc1ccc(S(=O)(=O)N2CCN(c3ccc(F)cc3)CC2)cc1	381	-3.7% (inactive)	12.1% (inactive)	100	-124% (inactive)	123	-0.564 (inactive)	-0.000131 (inactive)	0.00356 (inactive)	6.88% (inactive)	13.6% (inactive)
Cc1cc2c(nn1)CCC/C2=N\O	350	4.3% (inactive)	9.7% (inactive)	99.1	14.6% (inactive)	110	-0.552 (inactive)	2.3e-05 (inactive)	0.00403 (inactive)	17.4% (inactive)	19.5% (inactive)
O=C(CNS(=O)(=O)c1ccc(Br)s1)N1CCCC1	367	3.7% (inactive)	-1% (inactive)	93.3	-164% (inactive)	101	-0.636 (inactive)	-9.6e-06 (inactive)	0.00369 (inactive)	21.1% (inactive)	25.7% (inactive)
COC(=O)c1cccc(NC(=O)NC2CCCN2S(=O)(=O)c2ccc(Cl)cc2)c1 (stereo not drawn)	612	-16.1% (inactive)	2.9% (inactive)	101	-144% (inactive)	141	-0.392 (inactive)	-6.9e-05 (inactive)	0.00559 (inactive)	14% (inactive)	20.5% (inactive)
O=C(CSc1ccc(Cl)cc1)OCc1nnc(-c2ccccc2)o1	503	-1.1% (inactive)	8.3% (inactive)	108	-46.5% (inactive)	115	-0.613 (inactive)	6.8e-05 (inactive)	0.00469 (inactive)	-5.35% (inactive)	-4.44% (inactive)
COC(=O)Cn1cc(C(=O)c2cccs2)c2ccccc21	220	-21.4% (inactive)	8.5% (inactive)	82.9	4.3% (inactive)	70.5	-0.554 (inactive)	-3.7e-05 (inactive)	0.00685 (inactive)	14.1% (inactive)	20.4% (inactive)
CN1CCN(C(=O)c2ccccc2N(Cc2ccccc2)S(C)(=O)=O)CC1	359	4% (inactive)	2.7% (inactive)	111	-6% (inactive)	110	-0.596 (inactive)	-6.8e-05 (inactive)	0.00748 (inactive)	-0.336% (inactive)	4.8% (inactive)
Cc1ccc(NC(=O)c2ccc(NS(=O)(=O)c3c(C)noc3C)cc2)cc1C	319	-15.8% (inactive)	-9.9% (inactive)	94.1	-49.9% (inactive)	110	-0.48 (inactive)	-0.000226 (inactive)	0.00475 (inactive)	6.15% (inactive)	9.64% (inactive)
CCCCNC(=O)OC(C)CNC(=O)Oc1cccc(C)c1 (stereo not drawn)	482	7.6% (inactive)	13.4% (inactive)	92.7	41.7% (inactive)	74.5	-0.471 (inactive)	-2.9e-05 (inactive)	0.00498 (inactive)	22.3% (inactive)	15.6% (inactive)
COc1cccc(N2CCN(Cc3nc(N)nc(Nc4ccccc4OC)n3)CC2)c1	495	2.9% (inactive)	-8.8% (inactive)	97.2	2.5% (inactive)	104	-0.562 (inactive)	-3.3e-05 (inactive)	0.00593 (inactive)	19% (inactive)	17.2% (inactive)
COC(=O)Cc1c(C)nc2nc(-c3ccco3)[nH]n2c1=O	409	1.2% (inactive)	5.5% (inactive)	93.6	-28.5% (inactive)	105	-0.467 (inactive)	-4e-05 (inactive)	0.00635 (inactive)	9.5% (inactive)	19.1% (inactive)
COCCn1c(=O)[nH]c2cc(C(=O)NCCCN3CCN(c4ccc(F)cc4)CC3)ccc2c1=O	333	21.3% (inactive)	-5.1% (inactive)	107	-22.8% (inactive)	111	-0.472 (inactive)	-3.1e-05 (inactive)	0.00483 (inactive)	16.2% (inactive)	9.46% (inactive)
NC(=O)c1nsnc1-c1ccccc1O	504	-9.3% (inactive)	-3.4% (inactive)	107	20.3% (inactive)	100	-0.531 (inactive)	0.0001 (inactive)	0.00622 (inactive)	-10.2% (inactive)	-7.73% (inactive)
CCCn1c(NCc2ccc3c(c2)OCO3)nc2ccccc21	650	-6.8% (inactive)	2.4% (inactive)	97.6	32% (inactive)	93.5	-0.537 (inactive)	-5.7e-05 (inactive)	0.00348 (inactive)	-9.91% (inactive)	-7.89% (inactive)
Cn1cnnc1SCC(=O)Nc1ccccc1Sc1ccccc1	740	4% (inactive)	-6.3% (inactive)	93.3	-36.2% (inactive)	127	-0.215 (inactive)	-2.9e-05 (inactive)	0.00628 (inactive)	13.5% (inactive)	8.17% (inactive)
O=C1CC2CS(=O)(=O)CC2N1c1ccc(Oc2ccccc2)cc1 (stereo not drawn)	330	3.1% (inactive)	5.7% (inactive)	88.5	-33.8% (inactive)	106	-0.395 (inactive)	-8.8e-05 (inactive)	0.00573 (inactive)	17.3% (inactive)	33% (inactive)
Cc1ccccc1S(=O)(=O)Cc1ccc(C(=O)NCc2cccnc2)o1	596	-2.3% (inactive)	9% (inactive)	105	9.8% (inactive)	112	-0.546 (inactive)	4e-05 (inactive)	0.00552 (inactive)	16.7% (inactive)	19.4% (inactive)
CC(C(=O)N1c2ccc(F)cc2CCC1C)N1C(=O)c2ccccc2C1=O (stereo not drawn)	490	5% (inactive)	1.1% (inactive)	118	-158% (inactive)	138	-0.452 (inactive)	-4.6e-05 (inactive)	0.00501 (inactive)	10.8% (inactive)	11.7% (inactive)
CCOC(=O)c1[nH]c2ccc(F)cc2c1NC(=O)C(C)N1CCc2cc(OC)c(OC)cc2C1 (stereo not drawn)	436	0.5% (inactive)	15.1% (inactive)	76.9	42.5% (inactive)	96	-0.574 (inactive)	-3.4e-05 (inactive)	0.00265 (inactive)	-0.796% (inactive)	35.3% (inactive)
CCn1cc(C(=O)NCCN(C)CCc2ccccc2)c(=O)c2cc(S(=O)(=O)N(C)C)ccc21	543	-20.4% (inactive)	-8.6% (inactive)	118	-10.5% (inactive)	110	-0.494 (inactive)	0.0002 (inactive)	0.00668 (inactive)	14% (inactive)	18.4% (inactive)
COc1cc(-c2nnc(SCC(=O)c3cc(C)n(CC4CCCO4)c3C)o2)cc(OC)c1OC (stereo not drawn)	317	2.8% (inactive)	23.1% (inactive)	94.5	-43.2% (inactive)	115	-0.245 (inactive)	-3.7e-06 (inactive)	0.00647 (inactive)	24.8% (inactive)	27.1% (inactive)
CCN(CC)c1ccc2c(c1)C(=O)N(C)C2=O	580	-1.9% (inactive)	-5.6% (inactive)	92.2	-49% (inactive)	104	-0.417 (inactive)	-6.9e-05 (inactive)	0.00562 (inactive)	-6.87% (inactive)	-37.5% (inactive)
O=C1CCCC2=C1C(c1ccsc1)CC(=O)N2c1ccccc1 (stereo not drawn)	550	-11.1% (inactive)	-6.3% (inactive)	100	-88.5% (inactive)	95.1	-0.422 (inactive)	-0.000362 (inactive)	0.00622 (inactive)	15.9% (inactive)	19.3% (inactive)
COc1ccc(-c2nn3c(-c4ccncc4)nnc3s2)cc1OC	562	5.4% (inactive)	-7.4% (inactive)	90.8	24.6% (inactive)	105	-0.42 (inactive)	-0.000356 (inactive)	0.00419 (inactive)	19.4% (inactive)	24.2% (inactive)
CC(C)OC(=O)CSc1nnnn1-c1ccc2c(c1)OCCO2	294	-9.9% (inactive)	-2.7% (inactive)	111	-0.1% (inactive)	118	-0.228 (inactive)	-3.6e-05 (inactive)	0.00598 (inactive)	-0.252% (inactive)	-97.9% (inactive)
